{"data": "Measurements collected from several papers", "effect on": "cell growth or viability", "note": "Protocols differ between the studies behind these lines."}
{"Compound": "Oc1ccc(Nc2nc(-c3ccc(Cl)cc3)cs2)cc1", "cell line": "WM35", "method": "MTS", "time": "48 h", "quantity": "IC50", "value": "10300 nM"}
{"Compound": "COc1ccc(-c2ccc(-c3ccc(C(=N)N)nc3)s2)cc1", "cell line": "UACC-257", "method": "SRB", "quantity": "GI50", "value": "1800 nM"}
{"Compound": "COc1ccc(C2=Nn3c(NN=C4C(=O)Nc5ccc(OC)cc54)nnc3SC2)cc1", "cell line": "SNB-75", "method": "SRB", "tested at": "10 µM", "quantity": "inhibition", "value": "16%"}
{"Compound": "CC(C)C[C@H](NC(=O)[C@H](Cc1ccccc1)NC(=O)c1cnccn1)B(O)O", "cell line": "EPLC-272H", "method": "ATP luminescence", "quantity": "IC50", "value": "8.6 nM"}
{"Compound": "O=C(N/N=C/c1c(O)ccc2ccccc12)c1cc(-c2ccc3ccccc3c2)n[nH]1", "cell line": "WM35", "method": "MTS", "time": "24 h", "quantity": "IC50", "value": "37000 nM"}
{"Compound": "COc1cccc(-c2cn(-c3cc(=O)oc4ccc(Br)cc34)nn2)c1", "cell line": "CCRF-CEM", "time": "48 h", "quantity": "CC50", "value": "10300 nM"}
{"Compound": "COc1cc(Nc2nccc(-c3cnn4nc(OC)ccc34)n2)cc(C(F)(F)F)c1", "cell line": "RKO", "method": "ATP luminescence", "quantity": "IC50", "value": "270 nM"}
{"Compound": "COc1ccc(-c2ccc(-c3ccc(C(=N)N)nc3)s2)cc1Cl", "cell line": "SNB-75", "method": "SRB", "quantity": "GI50", "value": "1430 nM"}
{"Compound": "COc1ccc(/C=C\\c2cc(OC)c(OC)c(OC)c2)cc1O", "cell line": "CCRF-CEM", "time": "48 h", "quantity": "CC50", "value": "36 nM"}
